Target: T1, Menin (Homo sapiens) (UniProt O00255)
T1 sequence (whole entry): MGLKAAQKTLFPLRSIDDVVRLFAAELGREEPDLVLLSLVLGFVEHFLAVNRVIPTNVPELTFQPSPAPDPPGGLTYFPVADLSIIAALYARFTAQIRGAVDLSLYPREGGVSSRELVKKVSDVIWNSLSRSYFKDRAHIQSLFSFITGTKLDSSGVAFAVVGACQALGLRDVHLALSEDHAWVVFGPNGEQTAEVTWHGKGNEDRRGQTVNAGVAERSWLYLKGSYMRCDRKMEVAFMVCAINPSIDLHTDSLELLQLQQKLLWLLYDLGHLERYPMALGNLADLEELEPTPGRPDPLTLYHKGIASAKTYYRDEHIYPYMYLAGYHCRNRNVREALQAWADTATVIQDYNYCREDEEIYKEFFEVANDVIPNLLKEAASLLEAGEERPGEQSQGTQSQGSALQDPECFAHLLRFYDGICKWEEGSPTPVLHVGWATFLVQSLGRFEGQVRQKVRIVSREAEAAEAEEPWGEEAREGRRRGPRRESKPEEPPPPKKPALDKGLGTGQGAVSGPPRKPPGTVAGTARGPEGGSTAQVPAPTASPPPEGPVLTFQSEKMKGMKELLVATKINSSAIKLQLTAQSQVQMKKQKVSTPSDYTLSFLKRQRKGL
Assay: Inhibition of FITC-labelled MLL1 binding to menin (unknown origin) at 20 uM after 120 mins by fluorescence polarization method relative to control
Summary of the method: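 Menin–MLL1 protein–protein interaction inhibition assay with fluorescence polarization read-out on a plate reader. MI-2-2 served as the positive control.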

Row | SMILES | inhibition
1 | CC1(C)CC2=NC(C)(C)C(=O)C(C(C)(C)O)=C2N1 | < 50%
2 | CC(=O)NC(C)(C)[C@H]1C(=O)C2=CC(C)(C)NC(C)=C2C(=O)[C@@H]1C=C(C)C | < 50%
3 | CC1(C)CC2=NC(C)(C)C3=NC(C)(C)CC3(O)C2=N1 (stereo not drawn) | < 50%
4 | CC(=O)NC(C)(C)CC1=C[C@@]2(C)C(=O)C(C)(C)NC(C)=C2C1=O | < 50%
5 | CC(=O)NC(C)(C)C[C@@]1(O)C(=O)C2=C(C)NC(C)(C)C(=O)C2(C)[C@H]1O (stereo partly drawn) | < 50%
6 | CC1=C2C3=C(C)C(=O)C(C)(C)N=C3C[C@@]2(C)CC(C)(C)N1 | < 50%
7 | CC(=O)NC(C)(C)[C@H]1C(=O)C2=CC(C)(C)NC(C)=C2C(=O)[C@@H]1C | < 50%
8 | CC(=O)NC(C)(C)C1C=C2CC(C)(C)NC(C)=C2C(=O)C1C (stereo not drawn) | < 50%

Results, then the compound that gave them:

Row | inhibition | SMILES
9 | < 50% | CC1(C)CC(C2OC2(C)C)=CC(=O)N1 (stereo not drawn)
10 | < 50% | CC1=CC(=O)NC(C)(C)C1
11 | < 50% | CC1=CC(C)(C)NC1=O
12 | < 50% | CC1=C2C(=O)C3=CC(C)(C)N=C4CC(C)(C)C[C@@]2(CC(C)(C)N1)[C@]34O
13 | < 50% | CC1=C2NC(C)(C)CC2=NC(C)(C)C1=O
